Measured values gathered from unrelated publications.
Compare with care: the assays were run in different laboratories.
Target: Tyrosine-protein kinase ITK/TSK (ITK, Homo sapiens, UniProt Q08881)
One construct used (Q08881 1-620): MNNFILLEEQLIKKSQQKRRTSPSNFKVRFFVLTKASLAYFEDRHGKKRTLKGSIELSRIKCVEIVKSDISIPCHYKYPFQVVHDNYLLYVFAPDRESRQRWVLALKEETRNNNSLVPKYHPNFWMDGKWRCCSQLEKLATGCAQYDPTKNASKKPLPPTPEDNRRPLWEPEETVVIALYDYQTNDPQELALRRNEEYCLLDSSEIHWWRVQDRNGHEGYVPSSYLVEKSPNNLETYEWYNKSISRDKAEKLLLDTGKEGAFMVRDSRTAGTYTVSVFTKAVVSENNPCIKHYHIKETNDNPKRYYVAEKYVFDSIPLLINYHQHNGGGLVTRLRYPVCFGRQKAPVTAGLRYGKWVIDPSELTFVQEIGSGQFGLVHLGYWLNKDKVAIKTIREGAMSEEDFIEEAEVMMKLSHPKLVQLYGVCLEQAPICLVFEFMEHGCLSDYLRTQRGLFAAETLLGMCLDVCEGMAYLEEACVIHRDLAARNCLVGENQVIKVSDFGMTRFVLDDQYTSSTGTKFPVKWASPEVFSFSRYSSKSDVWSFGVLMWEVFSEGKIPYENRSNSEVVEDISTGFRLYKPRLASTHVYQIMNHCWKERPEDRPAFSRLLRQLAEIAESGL

Compound | effect on | method | concentration | remaining binding [%]
C[C@@H]1CCN(c2nccc(-c3cnn4ncccc34)n2)C1 | binding |  | 1 µM | 91
COc1cnc(Nc2cccc(S(N)(=O)=O)c2)nc1N1CCN(c2ccccc2)CC1 | binding | competition with immobilised ligand | 1 µM | 95
CCC(=N\O)/C(C)=C/c1ccc(F)cc1 | cell-free assay | competition with immobilised ligand | 1 µM | 90
FC(F)(F)Oc1cccc(-c2cnc3ccc(-c4ccncc4)nn23)c1 | cell-free assay | competition with immobilised ligand | 5 µM | 84
O=C(O)[C@H]1[C@H](Cn2nnc3ccccc3c2=O)CC[C@@H]1C(=O)c1ccc(OCCC2CCOCC2)cc1 | cell-free assay | competition with immobilised ligand | 1 µM | 100
CCN1CCN(Cc2ccc(C(=O)Nc3ccc(C)c(Oc4ccc5c(c4)CC(=O)N5)c3)cc2C(F)(F)F)CC1 | binding | competition with immobilised ligand | 1 µM | 72
Cc1nccc(COC(=O)N2C[C@@H]3[C@@H](CNC(=O)c4ccc5[nH]nnc5c4)[C@@H]3C2)n1 | cell-free assay | competition with immobilised ligand | 1 µM | 100
CN(CCCC(F)(F)F)c1nccc(-c2cnn3ncccc23)n1 | binding |  | 1 µM | 95
O=C(NCC1CCOCC1)c1n[nH]cc1NC(=O)c1c(F)cccc1F | binding | competition with immobilised ligand | 1 µM | 100
O=C(c1ccc(Nc2ncc(Cl)c(-c3cc4ccccc4s3)n2)cc1)N1CCC(N2CCCC2)CC1 | binding | competition with immobilised ligand | 1 µM | 50
Cc1cnn2ncc(-c3ccnc(N(C)C)n3)c2c1 | binding |  | 1 µM | 100
O=C(c1ccc(Nc2nccc(-c3cc4ccccc4s3)n2)cc1)N1CCC(N2CCCC2)CC1 | binding | competition with immobilised ligand | 1 µM | 96
CN(C)c1nccc(-c2cnn3ncccc23)n1 | binding |  | 1 µM | 100
COc1ccc2c(c1)O[C@H](c1ccc(OC)c(OC)c1)C[C@@H]2NC(=O)C1(c2ccc3c(c2)OC(F)(F)O3)CC1 | cell-free assay | competition with immobilised ligand | 1 µM | 100
O=C(NCCCN1CCOCC1)c1ccc(Nc2nccc(-c3cc4ccccc4s3)n2)cc1 | binding | competition with immobilised ligand | 1 µM | 100
F[C@@H]1CCN(c2nccc(-c3cnn4ncccc34)n2)C1 | binding |  | 1 µM | 100
O=C(Nc1cccnn1)N1CC(C/C=C/c2cncc(Oc3ccc(C(F)(F)F)cn3)n2)C1 | cell-free assay | competition with immobilised ligand | 1 µM | 100
c1cncc(-c2cccc(Nc3nccc(NC4CCCCC4)n3)c2)c1 | binding | competition with immobilised ligand | 10 µM | 80
CCC(=O)N[C@@H]1CC[C@H](C(=O)N(C)c2ccc(-c3nc4ccccc4o3)cc2)C1 | cell-free assay | competition with immobilised ligand | 1 µM | 100
N[C@@H]1CCN(c2nccc(-c3cnn4ncccc34)n2)C1 | binding |  | 1 µM | 93
